Laboratory results taken from ChEMBL document CHEMBL2062460, “Disubstituted thiourea derivatives and their activity on CNS: synthesis and biological evaluation” (Eur J Med Chem, 2012).
The source made the active and inactive calls.

How the values were obtained:
Mus musculus [1] = experiment: Toxicity in Albino Swiss mouse assessed as locomotor activity administered at doses equivalent to 0.1 ED50, ip measured after 1 hr for 30 mins; format: organism-based; conditions: in vivo
Outline: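 Spontaneous locomotor activity of single male Albino Swiss mice in photoresistor actometers (two light beams), beam crossings recorded for 30 min, starting 60 min after i.p. compound in 0.5% methylcellulose.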

Mus musculus [2] = experiment: Toxicity in Albino Swiss mouse assessed as effect on amphetamine-induced hyperactivity administered at doses equivalent to 0.1 ED50, ip; format: organism-based; conditions: in vivo
Outline: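 Compound i.p. in 0.5% methylcellulose 60 min before test; amphetamine 5 mg/kg s.c. 30 min before test; single mice in photoresistor actometers, light-beam crossings counted for 30 min.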

Mus musculus [3] = experiment: Antinociceptive activity in Albino Swiss mouse administered at doses equivalent to 0.025 to 0.1 ED50, ip; format: functional, organism-based
Mus musculus [4] = experiment: Toxicity in Albino Swiss mouse assessed as motor coordination administered at doses equivalent to 0.1 ED50, ip by chimney test; format: organism-based; conditions: in vivo
Mus musculus [5] = experiment: Toxicity in Albino Swiss mouse assessed as motor coordination administered at doses equivalent to 0.1 ED50, ip by rota rod test; format: organism-based; conditions: in vivo
Mus musculus [6] = experiment: Anticonvulsant activity in Albino Swiss mouse assessed as protection against pentylenetetrazole-induced severity of clonic or tonic seizures administered at doses equivalent to 0.1 ED50, ip; format: functional, organism-based
Mus musculus [7] = experiment: Anticonvulsant activity in Albino Swiss mouse assessed as protection against pentylenetetrazole-induced mortality administered at doses equivalent to 0.1 ED50, ip; format: functional, organism-based
Bacillus subtilis = experiment: Antibacterial activity against Bacillus subtilis ATCC 6633 at 400 ug/disc after 18 hrs by disc diffusion method; format: functional; conditions: ATCC 6633, 18 h, read-out: DIZ
Outline: (§1)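 Disc diffusion per CLSI on Mueller–Hinton II agar; 9 mm paper discs loaded from methanol or DMSO solutions to 400 µg per disc, dried; growth inhibition zone diameter read after 18 h at 35 °C.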

[8] = tested on: Staphylococcus epidermidis; experiment: Antibacterial activity against Staphylococcus epidermidis ATCC 12228 at 400 ug/disc after 18 hrs by disc diffusion method; format: functional; outline: as §1
Mus musculus [9] = experiment: Reduction of 5-hydroxytryptophan-induced head twitch in Albino Swiss mouse administered at doses equivalent to 0.1 ED50, ip; format: functional, organism-based
Enterococcus hirae = experiment: Antibacterial activity against Enterococcus hirae ATCC 10541 at 400 ug/disc after 18 hrs by disc diffusion method; format: functional; outline: as §1
Mus musculus [10] = experiment: Reduction of body temperature in normothermic Albino Swiss mouse administered at doses equivalent to 0.1 ED50, ip measured in rectum by thermistor thermometer analysis; format: ADME, organism-based; conditions: in vivo
Staphylococcus aureus [11] = experiment: Antibacterial activity against Staphylococcus aureus NCTC 4163 at 400 ug/disc after 18 hrs by disc diffusion method; format: functional; outline: as §1
Staphylococcus aureus [12] = experiment: Antibacterial activity against Staphylococcus aureus ATCC 25923 at 400 ug/disc after 18 hrs by disc diffusion method; format: functional; outline: as §1
Staphylococcus aureus [13] = experiment: Antibacterial activity against Staphylococcus aureus ATCC 6538 at 400 ug/disc after 18 hrs by disc diffusion method; format: functional; outline: as §1
Staphylococcus aureus [14] = experiment: Antibacterial activity against Staphylococcus aureus ATCC 29213 at 400 ug/disc after 18 hrs by disc diffusion method; format: functional; outline: as §1
Bacillus cereus = experiment: Antibacterial activity against Bacillus cereus ATCC 11778 at 400 ug/disc after 18 hrs by disc diffusion method; format: functional; outline: as §1
Micrococcus luteus [15] = experiment: Antibacterial activity against Micrococcus luteus ATCC 9341 at 400 ug/disc after 18 hrs by disc diffusion method; format: functional; conditions: ATCC 9341, 18 h, read-out: DIZ; outline: as §1
Micrococcus luteus [16] = experiment: Antibacterial activity against Micrococcus luteus ATCC 10240 at 400 ug/disc after 18 hrs by disc diffusion method; format: functional; conditions: ATCC 10240, 18 h, read-out: DIZ; outline: as §1
Escherichia coli [17] = experiment: Antibacterial activity against Escherichia coli ATCC 10538 at 400 ug/disc after 18 hrs by disc diffusion method; format: functional, organism-based; outline: as §1
Escherichia coli [18] = experiment: Antibacterial activity against Escherichia coli ATCC 25922 at 400 ug/disc after 18 hrs by disc diffusion method; format: functional, organism-based; outline: as §1
Escherichia coli [19] = experiment: Antibacterial activity against Escherichia coli NCTC 8196 at 400 ug/disc after 18 hrs by disc diffusion method; format: functional, organism-based; outline: as §1
Proteus vulgaris = experiment: Antibacterial activity against Proteus vulgaris NCTC 4635 at 400 ug/disc after 18 hrs by disc diffusion method; format: functional, organism-based; outline: as §1
Pseudomonas aeruginosa [20] = experiment: Antibacterial activity against Pseudomonas aeruginosa ATCC 15442 at 400 ug/disc after 18 hrs by disc diffusion method; format: functional, organism-based; outline: as §1
Pseudomonas aeruginosa [21] = experiment: Antibacterial activity against Pseudomonas aeruginosa NCTC 6749 at 400 ug/disc after 18 hrs by disc diffusion method; format: functional, organism-based; outline: as §1
Pseudomonas aeruginosa [22] = experiment: Antibacterial activity against Pseudomonas aeruginosa ATCC 27853 at 400 ug/disc after 18 hrs by disc diffusion method; format: functional, organism-based; outline: as §1
[23] = tested on: Bordetella bronchiseptica; experiment: Antibacterial activity against Bordetella bronchiseptica ATCC 4617 at 400 ug/disc after 18 hrs by disc diffusion method; format: functional, organism-based; outline: as §1
Candida albicans [24] = experiment: Antifungal activity against Candida albicans ATCC 10231 at 400 ug/disc after 18 hrs by disc diffusion method; format: functional, organism-based
Outline: (§2)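 Yeasts tested by disc diffusion (CLSI) on RPMI agar with 2% glucose; 9 mm paper discs bearing 400 µg compound from methanol or DMSO solution; inhibition zone diameter read after 18 h at 35 °C.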

Candida albicans [25] = experiment: Antifungal activity against Candida albicans ATCC 90028 at 400 ug/disc after 18 hrs by disc diffusion method; format: functional, organism-based; outline: as §2
Candida parapsilosis = experiment: Antifungal activity against Candida parapsilosis ATCC 22019 at 400 ug/disc after 18 hrs by disc diffusion method; format: functional, organism-based; outline: as §2
[26] = Cytotoxicity against human MT4 cells after 96 hrs by MTT assay; format: cell-based
[27] = tested on: Human immunodeficiency virus 1; experiment: Antiviral activity against HIV1 infected in human MT4 cells assessed as virus-induced cytopathogenicity after 4 days by MTT assay; format: functional, organism-based; conditions: Human immunodeficiency virus 1, MT4, 96 h

S=C(Nc1cccc(Br)c1)Nc1nc[nH]n1
> 50 µM: EC50 [27]
inactive: Activity (Mus musculus [6]) | Activity (Mus musculus [7]) | diameter of the inhibition zone (DIZ) [8] | diameter of the inhibition zone (DIZ) (Enterococcus hirae) | diameter of the inhibition zone (DIZ) (Staphylococcus aureus [11]) | diameter of the inhibition zone (DIZ) (Staphylococcus aureus [12]) | diameter of the inhibition zone (DIZ) (Staphylococcus aureus [13]) | diameter of the inhibition zone (DIZ) (Staphylococcus aureus [14]) | diameter of the inhibition zone (DIZ) (Bacillus cereus) | diameter of the inhibition zone (DIZ) (Escherichia coli [17]) | diameter of the inhibition zone (DIZ) (Escherichia coli [18]) | diameter of the inhibition zone (DIZ) (Escherichia coli [19]) | diameter of the inhibition zone (DIZ) (Proteus vulgaris) | diameter of the inhibition zone (DIZ) (Pseudomonas aeruginosa [20]) | diameter of the inhibition zone (DIZ) (Pseudomonas aeruginosa [21]) | diameter of the inhibition zone (DIZ) (Pseudomonas aeruginosa [22]) | diameter of the inhibition zone (DIZ) [23] | diameter of the inhibition zone (DIZ) (Candida albicans [24]) | diameter of the inhibition zone (DIZ) (Candida albicans [25]) | diameter of the inhibition zone (DIZ) (Candida parapsilosis)
14 mm: zone of inhibition at 400 µg/disc (Micrococcus luteus [16])
active: Activity (Mus musculus [3]) | Activity (Mus musculus [9])
Toxic: Activity (Mus musculus [10])
15 mm: zone of inhibition at 400 µg/disc (Micrococcus luteus [15])
16 mm: zone of inhibition at 400 µg/disc (Bacillus subtilis)
50 µM: CC50 at 96 h [26]
Non-toxic: Activity (Mus musculus [1]) | Activity (Mus musculus [2]) | Activity (Mus musculus [4]) | Activity (Mus musculus [5])
